Source: PubChem BioAssay AID504491 (The Scripps Research Institute Molecular Screening Center, 2011)
Active and inactive are the calls of the source.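 The calls were made as follows: active = inhibition of the target enzyme PAFAH2 of at least 50%, whatever the off-target enzymes show; inactive = PAFAH2 inhibition under 50%.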

Columns and labels:
Assay in all cases: serine hydrolase selectivity versus PAFAH2 – cell lysate, gel-based fluorescence ABPP, carbamate vs triazole urea, selectivity assay, late-stage follow-up (AID 504491)
LYPLA1 = settings: BW5147 mouse T-cell proteome, gel ABPP FP-Rh, 30 min, at 20 µM, active compounds read high
Summary of the method: (§1)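 Test system: soluble proteome from murine BW5147-derived T cells. Input: 1 mg/mL lysate protein. Buffer or medium: DPBS. Reagent: FP-Rh probe, 2 µM. Compound: one dose, 20 µM. Schedule: 30 min compound, 30 min probe, 25 °C. Signal: SDS-PAGE separation with in-gel fluorescence scanning. Benchmarks: DMSO high control, blank-gel background low control.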

ABHD11 = settings: BW5147 mouse T-cell proteome, gel ABPP FP-Rh, 30 min, at 20 µM, active compounds read high
Summary of the method: as §1

ESD = settings: BW5147 mouse T-cell proteome, gel ABPP FP-Rh, 30 min, at 20 µM, active compounds read high
Summary of the method: as §1

APEH = settings: BW5147 mouse T-cell proteome, gel ABPP FP-Rh, 30 min, at 20 µM, active compounds read high
Summary of the method: as §1

LYPLA2 = settings: BW5147 mouse T-cell proteome, gel ABPP FP-Rh, 30 min, at 20 µM, active compounds read high
Summary of the method: as §1

[1] = target: Platelet-activating factor acetylhydrolase 2, cytoplasmic (Mus musculus) (UniProt Q8VDG7); settings: BW5147 mouse T-cell proteome, gel ABPP FP-Rh, 30 min; PAFAH2; at 20 µM; active compounds read high
Summary of the method: as §1

Chain of Platelet-activating factor acetylhydrolase 2, cytoplasmic (Mus musculus) (Q8VDG7 whole entry, looked up): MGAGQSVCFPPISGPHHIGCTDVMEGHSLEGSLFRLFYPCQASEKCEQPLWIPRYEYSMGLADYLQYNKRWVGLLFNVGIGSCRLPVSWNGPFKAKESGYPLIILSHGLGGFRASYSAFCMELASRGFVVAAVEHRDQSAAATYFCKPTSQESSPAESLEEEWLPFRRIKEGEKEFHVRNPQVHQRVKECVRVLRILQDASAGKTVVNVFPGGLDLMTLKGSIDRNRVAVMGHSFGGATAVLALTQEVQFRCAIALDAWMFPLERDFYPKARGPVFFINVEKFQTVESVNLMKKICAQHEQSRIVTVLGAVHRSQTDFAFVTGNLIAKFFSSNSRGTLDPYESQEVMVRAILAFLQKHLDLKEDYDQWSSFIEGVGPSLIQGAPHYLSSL

Compound	inhibition (LYPLA1)	inhibition (ABHD11)	inhibition (ESD)	inhibition (APEH)	inhibition (LYPLA2)	inhibition [1]
O=C(N1CCCCC1)n1ccnn1	100%	100%	100%	100%	100%	100%
O=C(Oc1ccc([N+](=O)[O-])cc1)N1CCCCC1	0% (inactive)	100%	0% (inactive)	0% (inactive)	0% (inactive)	0% (inactive)
